Consider 20 compounds from ChEMBL document CHEMBL2401700, “Discovery of TD-8954, a clinical stage 5-HT(4) receptor agonist with gastrointestinal prokinetic properties” (Bioorg Med Chem Lett, 2013).

Each structure is given as a SMILES string. A value given as a limit tells only on which side of the number the result lay.

A short description of series [1]: Half life in rat liver micrososmes. In kind it is ADME, Microsome. The conditions noted are these: liver microsomes. On the technique in general: Liver microsomes are a subcellular fraction often used to study metabolism.
Series [2] concerns the target T1, 5-hydroxytryptamine receptor 3A (Homo sapiens, UniProt P46098).
T1 sequence (P46098 whole entry): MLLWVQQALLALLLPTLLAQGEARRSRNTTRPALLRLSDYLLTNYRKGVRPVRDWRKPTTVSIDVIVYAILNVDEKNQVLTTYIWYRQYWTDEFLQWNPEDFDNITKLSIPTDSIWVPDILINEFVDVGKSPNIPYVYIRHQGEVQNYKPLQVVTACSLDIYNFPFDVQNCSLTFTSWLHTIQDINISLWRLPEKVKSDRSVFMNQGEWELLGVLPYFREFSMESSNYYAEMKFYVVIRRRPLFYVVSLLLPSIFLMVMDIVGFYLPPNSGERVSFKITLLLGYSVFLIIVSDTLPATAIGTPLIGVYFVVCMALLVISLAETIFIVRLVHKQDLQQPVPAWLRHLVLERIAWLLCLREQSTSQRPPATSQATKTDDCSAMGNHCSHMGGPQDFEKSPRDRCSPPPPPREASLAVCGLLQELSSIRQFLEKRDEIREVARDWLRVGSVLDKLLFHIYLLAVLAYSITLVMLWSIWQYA
Put plainly: Binding affinity to human recombinant 5HT3 receptor.

Series [3] has as its target T2, 5-hydroxytryptamine receptor 4 (Homo sapiens, UniProt Q13639). Put plainly: Agonist activity at human recombinant 5HT4 receptor assessed as cAMP accumulation. In kind it is functional. Summed up: (§1)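 cAMP accumulation in cells expressing human recombinant 5-HT4 receptor, reported as pEC50 with intrinsic activity as % of the maximum response achieved by 5-HT.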
(Changes in cAMP serve as a functional read-out for many G protein-coupled receptors.)

For series [4], the target named is T2, 5-hydroxytryptamine receptor 4. Briefly: Binding affinity to human recombinant 5HT4 receptor.
A short description of series [5]: Permeability across human Caco2 cells. The class given is ADME, cell-based. To be noted: Caco-2, read-out: Kp. A general note: Caco-2 monolayers are a common model of the intestinal barrier.
For series [6], the target named is T2, 5-hydroxytryptamine receptor 4. Briefly: Agonist activity at human recombinant 5HT4 receptor assessed as cAMP accumulation relative to 5-HT. The class given is functional. The method, boiled down:
as §1

T2 sequence (Q13639 whole entry): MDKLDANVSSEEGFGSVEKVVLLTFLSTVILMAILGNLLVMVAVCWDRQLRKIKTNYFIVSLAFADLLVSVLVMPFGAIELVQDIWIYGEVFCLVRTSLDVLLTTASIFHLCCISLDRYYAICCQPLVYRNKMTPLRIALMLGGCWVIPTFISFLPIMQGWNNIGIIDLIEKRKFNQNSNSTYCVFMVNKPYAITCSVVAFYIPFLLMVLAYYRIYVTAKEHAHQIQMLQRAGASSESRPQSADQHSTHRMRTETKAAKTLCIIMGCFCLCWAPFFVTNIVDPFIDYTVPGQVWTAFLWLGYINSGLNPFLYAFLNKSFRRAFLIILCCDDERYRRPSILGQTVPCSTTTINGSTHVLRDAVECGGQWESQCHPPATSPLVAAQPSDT

`CC(C)c1nc2cccc(C(=O)NCC3CCN(CC(O)CN(C)S(C)(=O)=O)CC3)c2[nH]1` (stereo not given): the half-life (usually how long it takes for the measured level to halve) in series [1] was more than 1.5 h. Also, the Ki (usually a measure of affinity in units of concentration, obtained from inhibition or displacement) in series [2] was 79400 nM; in series [4], 1.26 nM. Further, the EC50 – broadly, the concentration giving half of the maximal effect – in series [3] was 0.398 nM. Also, the Papp in series [5] was determined as 1 ×10⁻⁶ cm/s.

As to `CS(=O)(=O)N1CCN(CC(O)CN2[C@@H]3CC[C@H]2C[C@@H](NC(=O)c2cccc4[nH]cnc24)C3)CC1` (stereo not given in full), the Intrinsic activity in series [6] is 54%.

Consider `CC(F)(F)c1nc2c(C(=O)NCC3CCN(CC(O)CN4CCN(S(C)(=O)=O)CC4)CC3)cccc2[nH]1` (stereo not given), for which the Intrinsic activity in series [6] was found to be 59%.

Consider `CC(=O)N1CCN(CCN2CCC(CNC(=O)c3cccc4[nH]c(C(C)C)nc34)CC2)CC1`, for which the Intrinsic activity in series [6] is 76%.

`CS(=O)(=O)N1CCN(CC(O)CN2[C@@H]3CC[C@H]2C[C@@H](NC(=O)c2cccc4nc[nH]c24)C3)CC1` (stereo not given in full): the Ki in series [2] is 20000 nM; in series [4], 316 nM. For the same compound, the EC50 in series [3] was 251 nM.

As to `CC(C)c1nc2c(C(=O)NCC3CCN(CC(O)CN(C)S(C)(=O)=O)CC3)cccc2[nH]1` (stereo not given), the Intrinsic activity in series [6] worked out at 83%.

Consider `CS(=O)(=O)N1CCN(CC(O)CN2CCC(CNC(=O)c3cccc4[nH]cnc34)CC2)CC1` (stereo not given), for which the Intrinsic activity in series [6] came to 6%.

As to `COC(=O)N(C)CC(O)CN1CCC(CNC(=O)c2cccc3nc(C(C)C)[nH]c23)CC1` (stereo not given), the half-life in series [1] was 1.32 h. Besides, the Ki was 50100 nM in series [2] and 3.98 nM in series [4]. Moreover, the EC50 in series [3] was 2 nM. In series [5], the Papp came out at 2 ×10⁻⁶ cm/s.

For `COC(=O)N(C)CC(O)CN1CCC(CNC(=O)c2cccc3[nH]c(C(C)C)nc23)CC1` (stereo not given), the Intrinsic activity in series [6] stood at 64%.

As for `CS(=O)(=O)N1CCN(CC(O)CN2CCC(CNC(=O)c3cccc4[nH]c(-c5ccccc5)nc34)CC2)CC1` (stereo not given), in series [6], the Intrinsic activity stood at 41%. The Ki in series [2] was 15800 nM; in series [4], 1.26 nM. Moreover, the EC50 in series [3] is 1.58 nM.

Turning to `CC(F)(F)c1nc2cccc(C(=O)NCC3CCN(CC(O)CN4CCN(S(C)(=O)=O)CC4)CC3)c2[nH]1` (stereo not given), the Ki in series [2] is 7940 nM; in series [4], 2 nM. In series [3], the EC50 was 0.794 nM.

In turn, `CC(=O)N1CCN(CCN2CCC(CNC(=O)c3cccc4nc(C(C)C)[nH]c34)CC2)CC1` displayed a half-life in series [1] of more than 1.5 h. The Ki in series [2] is 39800 nM; in series [4], 5.01 nM. Also, the EC50 in series [3] is 3.16 nM.

Consider `CS(=O)(=O)N1CCN(CC(O)CN2CCC(NC(=O)c3cccc4[nH]cnc34)CC2)CC1` (stereo not given), for which the Intrinsic activity in series [6] was found to be 7%. Besides, the Ki in series [2] is 63100 nM; in series [4] it was 251 nM. Moreover, the EC50 in series [3] is 631 nM.

For `CC(C)c1nc2c(C(=O)NCC3CCN(CC(O)CN4CCN(S(C)(=O)=O)CC4)CC3)cc(Cl)cc2[nH]1` (stereo not given), the Intrinsic activity in series [6] was 0%. Also, the values for the Ki in series [2] and in series [4] were 1260 nM and 0.316 nM, respectively.

In series [1], `CC(C)(C)c1nc2cccc(C(=O)NCC3CCN(CC(O)CN4CCN(S(C)(=O)=O)CC4)CC3)c2[nH]1` (stereo not given) displayed a half-life of more than 1.5 h. The Ki in series [2] is 39800 nM; in series [4], 12.6 nM. The EC50 in series [3] is 3.16 nM. Moreover, the Papp in series [5] was 0.5 ×10⁻⁶ cm/s.

With `CCc1nc2c(C(=O)NCC3CCN(CC(O)CN4CCN(S(C)(=O)=O)CC4)CC3)cccc2[nH]1` (stereo not given), the Intrinsic activity in series [6] amounted to 22%. For the same compound, the Ki is 79400 nM in series [2] and 0.501 nM in series [4]. In addition, the EC50 in series [3] was 1 nM.

As for `CS(=O)(=O)N1CCN(CC(O)CN2CCC(CNC(=O)c3cccc4nc[nH]c34)CC2)CC1` (stereo not given), the Ki in series [2] was 50100 nM; in series [4] it was 6.31 nM. Also, in series [3], the half-maximal effective concentration (EC50) is 10 nM.

The compound `CC(=O)N(C)CC(O)CN1CCC(CNC(=O)c2cccc3nc(C(C)C)[nH]c23)CC1` (stereo not given) returned a half-life in series [1] of more than 1.5 h. Also, the Ki in series [2] is 63100 nM; in series [4] it was 3.98 nM. For the same compound, the half-maximal effective concentration (EC50) in series [3] was 1.58 nM.

Turning to `CC(=O)N(C)CC(O)CN1CCC(CNC(=O)c2cccc3[nH]c(C(C)C)nc23)CC1` (stereo not given), in series [6], the Intrinsic activity came out at 64%.

`CC(C)(C)c1nc2c(C(=O)NCC3CCN(CC(O)CN4CCN(S(C)(=O)=O)CC4)CC3)cccc2[nH]1` (stereo not given): in series [6], the Intrinsic activity came to 94%.
